According to ChEMBL document CHEMBL3751743, “Synthesis and anti-cancer screening of novel heterocyclic-(2H)-1,2,3-triazoles as potential anti-cancer agents” (Medchemcomm, 2015):

Key:
MDA-MB-231 = test: Cytotoxicity against human MDA-MB-231 cells after 48 hrs by SRB assay; format: functional; conditions: MDA-MB-231, 48 h
Outline: (§1)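 NCI-60 five-dose screen: compounds dissolved in DMSO/H2O, tested at five 10-fold dilutions (10^-4 to 10^-8 M) for 48 h. Growth measured by sulforhodamine B optical density at time zero and after 48 h drug or vehicle exposure. Percentage growth calculated relative to control. GI50 is the molar concentration giving 50% reduction in net cell growth versus day-0 cell numbers.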

[1] = Cytotoxicity against human SW620 cells after 48 hrs by SRB assay; format: functional; conditions: SW-620, 48 h; outline: as §1
[2] = Cytotoxicity against human OVCAR8 cells after 48 hrs by SRB assay; format: functional; conditions: OVCAR-8, 48 h; outline: as §1
MDA-MB-468 = test: Cytotoxicity against human MDA-MB-468 cells after 48 hrs by SRB assay; format: functional; conditions: MDA-MB-468, 48 h; outline: as §1
[3] = Cytotoxicity against human HOP92 cells after 48 hrs by SRB assay; format: functional; conditions: HOP-92, 48 h; outline: as §1
CCRF-CEM = test: Cytotoxicity against human CCRF-CEM cells after 48 hrs by SRB assay; format: functional; outline: as §1
U-251 = test: Cytotoxicity against human U251 cells after 48 hrs by SRB assay; format: functional; conditions: U-251, 48 h
Outline: (§2)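 NCI-60 five-dose screen. Compounds dissolved in DMSO/H2O and tested at five 10-fold dilutions (10^-4 to 10^-8 M) for 48 h. Growth read by sulforhodamine B optical density at time zero and after 48 h of exposure to compound or vehicle. Percent growth calculated against control. GI50 is the molar concentration giving 50% reduction in net cell growth relative to cell number on day 0.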

SN12C = test: Cytotoxicity against human SN12C cells after 48 hrs by SRB assay; format: functional; outline: as §1
NCI-H522 = test: Cytotoxicity against human NCI-H522 cells after 48 hrs by SRB assay; format: functional; conditions: NCI-H522, 48 h; outline: as §1
786-0 = test: Cytotoxicity against human 786-0 cells after 48 hrs by SRB assay; format: functional; conditions: 786-0, 48 h; outline: as §1
[4] = Cytotoxicity against human LOXIMVI cells after 48 hrs by SRB assay; format: functional; conditions: LOX IMVI; outline: as §1
[5] = Cytotoxicity against human COLO205 cells after 48 hrs by SRB assay; format: functional; conditions: COLO 205, 48 h; outline: as §1
SK-MEL-5 = test: Cytotoxicity against human SK-MEL-5 cells after 48 hrs by SRB assay; format: functional; conditions: SK-MEL-5, 48 h; outline: as §1
[6] = Cytotoxicity against human DU145 cells after 48 hrs by SRB assay; format: functional; conditions: DU-145, 48 h; outline: as §1
[7] = Cytotoxicity against human HL-60(TB) cells after 48 hrs by SRB assay; format: functional; conditions: HL-60, 48 h; outline: as §1
[8] = Cytotoxicity against human RPMI8226 cells after 48 hrs by SRB assay; format: functional; conditions: RPMI-8226, 48 h; outline: as §1
[9] = Cytotoxicity against human UO31 cells after 48 hrs by SRB assay; format: functional; conditions: UO-31, 48 h; outline: as §2
MCF7 = test: Cytotoxicity against human MCF7 cells after 48 hrs by SRB assay; format: functional; conditions: MCF7, 48 h; outline: as §1
K562 = test: Cytotoxicity against human K562 cells after 48 hrs by SRB assay; format: functional; conditions: K562, 48 h; outline: as §1
M14 = test: Cytotoxicity against human M14 cells after 48 hrs by SRB assay; format: functional; conditions: M14, 48 h; outline: as §1
[10] = Cytotoxicity against human NCI-ADR-RES cells after 48 hrs by SRB assay; format: functional; outline: as §1
[11] = Cytotoxicity against human Hs 578T cells after 48 hrs by SRB assay; format: functional; outline: as §1
A498 = test: Cytotoxicity against human A498 cells after 48 hrs by SRB assay; format: functional; conditions: A498, 48 h; outline: as §1
Tubulin = Tubulin (Sus scrofa, UniProt P02554+P02550); test: Inhibition of porcine brain tubulin polymerization by spectrophotometric analysis
Outline: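 Tubulin at 4 mg/mL in cold 80 mM PIPES pH 6.9 with 2 mM MgCl2, 0.5 mM EGTA, GTP and 10% glycerol. Compound (added as 10x stock in 50% DMSO) or DMSO was preincubated 2 min at 37 °C in a prewarmed plate. Cold tubulin was then added, and polymerization at 37 °C was followed by A340 over time. Dose-response, mean ± s.d., n=3.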

[12] = Cytotoxicity against human SF268 cells after 48 hrs by SRB assay; format: functional; conditions: SF-268, 48 h; outline: as §1
[13] = Cytotoxicity against human SKOV3 cells after 48 hrs by SRB assay; format: functional; conditions: SK-OV-3, 48 h; outline: as §1
NCI-H226 = test: Cytotoxicity against human NCI-H226 cells after 48 hrs by SRB assay; format: functional; conditions: NCI-H226, 48 h; outline: as §1
T47D = test: Cytotoxicity against human T47D cells after 48 hrs by SRB assay; format: functional; outline: as §2
[14] = Cytotoxicity against human SF295 cells after 48 hrs by SRB assay; format: functional; conditions: SF-295, 48 h; outline: as §1
NCI-H460 = test: Cytotoxicity against human NCI-H460 cells after 48 hrs by SRB assay; format: functional; conditions: NCI-H460, 48 h; outline: as §1
[15] = Cytotoxicity against human Caki1 cells after 48 hrs by SRB assay; format: functional; conditions: CAKI-1, 48 h; outline: as §1
[16] = Cytotoxicity against human MOLT4 cells after 48 hrs by SRB assay; format: functional; conditions: MOLT-4, 48 h; outline: as §1
MDA-MB-435 = test: Cytotoxicity against human MDA-MB-435 cells after 48 hrs by SRB assay; format: functional; conditions: MDA-MB-435, 48 h; outline: as §1
[17] = Cytotoxicity against human UACC257 cells after 48 hrs by SRB assay; format: functional; conditions: UACC-257, 48 h; outline: as §2
[18] = Cytotoxicity against human OVCAR5 cells after 48 hrs by SRB assay; format: functional; conditions: OVCAR-5, 48 h; outline: as §1
[19] = Cytotoxicity against human HCC2998 cells after 48 hrs by SRB assay; format: functional; conditions: HCC 2998, 48 h; outline: as §1
SR = test: Cytotoxicity against human SR cells after 48 hrs by SRB assay; format: functional; outline: as §1
[20] = Cytotoxicity against human UACC62 cells after 48 hrs by SRB assay; format: functional; conditions: UACC-62, 48 h; outline: as §2
[21] = Cytotoxicity against human TK10 cells after 48 hrs by SRB assay; format: functional; conditions: TK-10, 48 h; outline: as §2
A549 = test: Cytotoxicity against human A549 cells after 48 hrs by SRB assay; format: functional; conditions: A549, 48 h; outline: as §1
[22] = Cytotoxicity against human OVCAR3 cells after 48 hrs by SRB assay; format: functional; conditions: OVCAR-3, 48 h; outline: as §1
[23] = Cytotoxicity against human SNB75 cells after 48 hrs by SRB assay; format: functional; conditions: SNB-75, 48 h; outline: as §1
[24] = Cytotoxicity against human SF539 cells after 48 hrs by SRB assay; format: functional; conditions: SF-539, 48 h; outline: as §1
NCI-H23 = test: Cytotoxicity against human NCI-H23 cells after 48 hrs by SRB assay; format: functional; conditions: NCI-H23, 48 h; outline: as §1
[25] = Cytotoxicity against human HCT15 cells after 48 hrs by SRB assay; format: functional; conditions: HCT-15, 48 h; outline: as §1
ACHN = test: Cytotoxicity against human ACHN cells after 48 hrs by SRB assay; format: functional; outline: as §1
SK-MEL-2 = test: Cytotoxicity against human SK-MEL-2 cells after 48 hrs by SRB assay; format: functional; conditions: SK-MEL-2, 48 h; outline: as §1
[26] = Cytotoxicity against human BT549 cells after 48 hrs by SRB assay; format: functional; conditions: BT-549, 48 h; outline: as §1
[27] = Cytotoxicity against human SNB19 cells after 48 hrs by SRB assay; format: functional; conditions: SNB-19, 48 h; outline: as §1
[28] = Cytotoxicity against human RXF393 cells after 48 hrs by SRB assay; format: functional; conditions: RXF 393, 48 h; outline: as §1
HT-29 = test: Cytotoxicity against human HT-29 cells after 48 hrs by SRB assay; format: functional; conditions: HT-29, 48 h; outline: as §1
KM12 = test: Cytotoxicity against human KM12 cells after 48 hrs by SRB assay; format: functional; conditions: KM12, 48 h; outline: as §1
[29] = Cytotoxicity against human OVCAR4 cells after 48 hrs by SRB assay; format: functional; conditions: OVCAR-4, 48 h; outline: as §1
[30] = Cytotoxicity against human HCT116 cells after 48 hrs by SRB assay; format: functional; conditions: HCT-116, 48 h; outline: as §1
[31] = Cytotoxicity against human PC3 cells after 48 hrs by SRB assay; format: functional; conditions: PC-3, 48 h; outline: as §1

COc1cc(OC)cc(-c2n[nH]nc2-c2c[nH]c3ccccc23)c1
GI50 (MDA-MB-231): 0.076 µM | GI50 [1]: 0.035 µM | GI50 [2]: 0.07 µM | GI50 (MDA-MB-468): 0.037 µM | GI50 [3]: 0.029 µM | GI50 (CCRF-CEM): 0.037 µM | GI50 (U-251): 0.054 µM | GI50 (SN12C): 0.069 µM | GI50 (NCI-H522): 0.013 µM | GI50 (786-0): 0.03 µM | GI50 [4]: 0.055 µM | GI50 [5]: 0.035 µM | GI50 (SK-MEL-5): 0.034 µM | GI50 [6]: 0.075 µM | GI50 [7]: 0.033 µM | GI50 [8]: 0.053 µM | GI50 [9]: 0.062 µM | GI50 (MCF7): 0.029 µM | GI50 (K562): 0.031 µM | GI50 (M14): 0.031 µM | GI50 [10]: 0.03 µM | GI50 [11]: 0.031 µM | GI50 (A498): 0.033 µM | IC50 (Tubulin): 13.5 µM | GI50 [12]: 0.067 µM | GI50 [13]: 0.034 µM | GI50 (NCI-H226): 0.075 µM | GI50 (T47D): 0.044 µM | GI50 [14]: 0.026 µM | GI50 (NCI-H460): 0.038 µM | GI50 [15]: 0.038 µM | GI50 [16]: 0.063 µM | GI50 (MDA-MB-435): 0.01 µM | GI50 [17]: > 100 µM | GI50 [18]: 0.416 µM | GI50 [19]: 0.251 µM | GI50 (SR): 0.047 µM | GI50 [20]: 0.034 µM | GI50 [21]: 0.083 µM | GI50 (A549): 0.088 µM | GI50 [22]: 0.028 µM | GI50 [23]: 0.025 µM | GI50 [24]: 0.024 µM | GI50 (NCI-H23): 0.124 µM | GI50 [25]: 0.031 µM | GI50 (ACHN): 0.045 µM | GI50 (SK-MEL-2): 0.031 µM | GI50 [26]: 0.017 µM | GI50 [27]: 0.056 µM | GI50 [28]: 0.052 µM | GI50 (HT-29): 0.031 µM | GI50 (KM12): 0.045 µM | GI50 [29]: 2.67 µM | GI50 [30]: 0.031 µM | GI50 [31]: 0.038 µM
